High-throughput results deposited in PubChem BioAssay by several laboratories.
CHT PAM – allosteric activators of human choline transporter CHT | Q9GZV3 | CHT-expressing cells, membrane potential dye, choline EC20; hits give high values; LV-AA mutant CHT in HEK293 cells | B-score at 10 µM | 0.49% of 310,000 active | AID 488977;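 active = initial fluorescence not abnormally high and integrated response B-score, plate-corrected, over 3 SD above library mean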
PHOSPHO1 block – blocks human PHOSPHO1 phosphatase activity; Q8TCT1; recombinant PHOSPHO1, absorbance phosphatase assay; inhibition, % at 13.3 µM; 1.1% of 290,000 active; AID 1565; in the data active = inhibition above about 60%
Target sequence (Q8TCT1 whole entry, looked up): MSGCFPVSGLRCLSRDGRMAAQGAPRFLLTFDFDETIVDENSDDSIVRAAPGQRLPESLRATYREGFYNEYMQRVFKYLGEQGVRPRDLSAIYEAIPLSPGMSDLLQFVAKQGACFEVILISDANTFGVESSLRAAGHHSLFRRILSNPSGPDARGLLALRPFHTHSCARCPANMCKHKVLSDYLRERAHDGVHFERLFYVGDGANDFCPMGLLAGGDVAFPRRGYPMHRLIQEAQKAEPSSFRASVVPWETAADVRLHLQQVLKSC
HSF1 inhib – HSF1 inhibition. AID 2098. 0.77% of 300,000 active. NIH3T3-HGL HSE-luciferase, MG132-induced, luminescence 8 h; hits give low values. activity change, negative = inhibition, % at 7.5 µM (by protocol);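 active = more than half of replicate wells show activity change below -50%, luminescence cut by over half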;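 also: luciferase reports HSF-1 transcriptional activity via heat shock element; 0% = median of DMSO wells and -100% = zero luminescence signal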
HSF1 activator – increases HSF-1 driven luciferase reporter signal. activation, % at 9 µM. 1.7% of 300,000 active. NIH3T3-HGL HSF-1 luciferase reporter, MG132, 8 h; 100% = twice DMSO control signal;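 active = mean replicate activation of at least 50% with a set share of replicates each reaching 50%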;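 also: 0% = median of the neutral control wells and 100% = twice that signal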
CHT block – inhibitors of human choline transporter CHT. Q9GZV3. CHT-expressing cells, membrane potential dye, choline response; hits give low values. B-score at 10 µM. 0.86% of 310,000 active. AID 488975;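 active = B-score over 3 SD under the library average, and starting fluorescence ratio not unusually high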;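 also: choline stimulus applied at its EC90 after an EC20 pre-addition; B-score computed on integrated fluorescence ratio after choline addition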
Hep lipid drop – modulators of hepatic lipid droplet formation. AML12 mouse hepatocytes, oleate lipid droplets, BODIPY imaging. inhibition, % at 6.5 µM. 0.4% of 240,000 active;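 active = lipid droplet intensity inhibited by at least 50%, with more than 500 cells counted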
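Material – mouse AML12 hepatocyte cell line, fixed after treatment · Compound dosing – one dose, 6.5 µM compound · Times – compound with oleate, overnight · Measured by – Image-based BODIPY and DAPI two-channel analysis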
Hep lipid conf – hepatic lipid droplet formation inhibition, confirmed. 65% of 870 active. shares compounds with Hep lipid drop. AID 463183. inhibition, % at 5.2 µM. AML12 mouse hepatocytes, BODIPY lipid droplet imaging; droplets induced with 100 µM oleic acid;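 active = inhibition of lipid droplet metric at least 50%, with more than 300 cells in each of four replicates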;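 also: plate controls were DMSO with oleic acid for no effect and 5 µM Triacsin-C for full effect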
AML12 cytotox – AML12 hepatocyte cytotoxicity (counter-screen); shares compounds with Hep lipid drop; AML12 mouse hepatocytes, DAPI nuclear morphology cytotoxicity imaging; hits give high values; cells fed 100 µM oleate overnight; z-score at 5 µM; 3% of 870 active; in the data active = z-score above about 6.3;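 also: compound exposure lasted overnight at 37 °C before fixation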
AML12 tox conf – confirmation of cytotoxicity in AML12 mouse hepatocytes | shares compounds with Hep lipid drop | AML12 mouse hepatocyte viability, ATP luminescence; cells loaded with 100 µM oleic acid | cytotoxicity, % at 50 µM | 530 tested, under 10 active | AID 463219;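 active = cytotoxicity above 50% in each of four replicates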;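 also: compound exposure lasted overnight at 37 °C before the ATP read; 0% = DMSO-treated cells and 100% = wells with no cells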
An asterisk follows results filed as active. An excerpt weighted towards active compounds, which were near 4.9% of everything screened.

What do the screens show for `CC(Sc1nc(NCc2ccccc2)nc(N2CCOCC2)n1)C(=O)Nc1ccccc1` (configuration not stated)?
CHT PAM: inactive; PHOSPHO1 block: -28; HSF1 inhib: 3; HSF1 activator: -2; CHT block: inactive; Hep lipid drop: 59*; Hep lipid conf: 99*; AML12 cytotox: 0.81; AML12 tox conf: 10

What do the screens show for `C/C(=N\N=C(/N)c1nonc1N)c1ccc2c(c1)OCO2`?
CHT PAM: inactive; PHOSPHO1 block: 37; HSF1 inhib: 53; HSF1 activator: 101*; CHT block: inactive; Hep lipid drop: 66*; Hep lipid conf: 27; AML12 cytotox: 0.38

How did O=c1c2ccccc2cnn1-c1ccc(Br)cc1 do in these assays?
CHT PAM: inactive; PHOSPHO1 block: -9; HSF1 inhib: 26; HSF1 activator: 30; CHT block: inactive

Results for Cc1ccc(-c2c(C)nn3c(N4CCOCC4)cc(C)nc23)cc1 ?
CHT PAM: inactive; PHOSPHO1 block: 44; HSF1 inhib: -6; HSF1 activator: -7; CHT block: inactive; Hep lipid drop: 71*; Hep lipid conf: 108*; AML12 cytotox: 0.36; AML12 tox conf: 4

Results for CCN(CC)c1ccc(NC(=O)CCc2nnc3ccc(N4CCCC4)nn23)c(C)c1 ?
CHT PAM: inactive; PHOSPHO1 block: 28; HSF1 inhib: 0; HSF1 activator: -2; CHT block: inactive; Hep lipid drop: 72*; Hep lipid conf: 98*; AML12 cytotox: -0.66; AML12 tox conf: 13

How did CCc1ccccc1NC(=O)CN(C)C(=O)Cn1ncc(Cl)c(Cl)c1=O do in these assays?
CHT PAM: inactive; PHOSPHO1 block: -3; HSF1 inhib: 28; HSF1 activator: 22; CHT block: inactive; Hep lipid drop: -14

What do the screens show for `Cn1c(-c2csc(-c3ccccc3)n2)n[nH]c1=S`?
CHT PAM: inactive; PHOSPHO1 block: 17; HSF1 inhib: 0; HSF1 activator: 16; CHT block: inactive; Hep lipid drop: 11

Results for COc1cc([N+](=O)[O-])cc2cc(C(=O)N3CCN=C3c3ccccc3)c(=O)oc12 ?
CHT PAM: inactive; PHOSPHO1 block: -5; HSF1 inhib: -9; HSF1 activator: 2; CHT block: inactive; Hep lipid drop: -2

Results for C/C(=N\N=c1/sc2ccccc2n1C)c1ccc(N2CCOCC2)cc1 ?
CHT PAM: inactive; PHOSPHO1 block: 17; HSF1 inhib: 25; HSF1 activator: 66*; CHT block: inactive; Hep lipid drop: 2

Results for O=C(NCc1ccco1)Nc1ccc(Br)cc1Cl ?
CHT PAM: inactive; PHOSPHO1 block: -17; HSF1 inhib: 14; HSF1 activator: 30; CHT block: inactive; Hep lipid drop: 1

How did COc1cc(C(=O)NCC(=O)NC(C)CCc2ccccc2)cc(OC)c1OC (configuration not stated) do in these assays?
CHT PAM: inactive; PHOSPHO1 block: 9; HSF1 inhib: -5; HSF1 activator: -10; CHT block: inactive; Hep lipid drop: 4

How did CN(CC1COc2ccccc2O1)C(=O)c1cc(COc2c(F)cccc2F)on1 (configuration not stated) do in these assays?
CHT PAM: inactive; PHOSPHO1 block: 12; HSF1 inhib: 0; HSF1 activator: 0; CHT block: inactive; Hep lipid drop: -8

Results for CCOC(=O)N1CCN(C(=O)c2ccc(S(=O)(=O)NCc3ccco3)cc2)CC1 ?
CHT PAM: inactive; PHOSPHO1 block: 4; HSF1 inhib: -6; HSF1 activator: -4; CHT block: inactive; Hep lipid drop: 1

What do the screens show for `COc1ccccc1CN1CCN(Cc2nc(-c3cccs3)no2)CC1`?
CHT PAM: inactive; PHOSPHO1 block: 35; HSF1 inhib: 7; HSF1 activator: 21; CHT block: inactive; Hep lipid drop: -14

How did COc1ccc(OC)c(NC(=O)CS(=O)(=O)Cc2ccccc2)c1 do in these assays?
HSF1 inhib: -61*; HSF1 activator: -71; Hep lipid drop: 4

What do the screens show for `CC1=C(C(=O)OCc2ccccc2)C(c2ccc(-c3ccccc3)cc2)NC(=O)N1CCCC(=O)O` (configuration not stated)?
CHT PAM: inactive; HSF1 inhib: -4; HSF1 activator: 8; CHT block: inactive

How did COc1ccc(CCn2ccc(O)c(Cc3ccc(Cl)cc3)c2=O)cc1OC do in these assays?
CHT PAM: inactive; PHOSPHO1 block: 34; HSF1 inhib: 2; HSF1 activator: 15; CHT block: inactive; Hep lipid drop: 61*; Hep lipid conf: 106*; AML12 cytotox: 0.55; AML12 tox conf: 4

What do the screens show for `O=C1NC(=S)SC1=C1CCCC1`?
CHT PAM: inactive; PHOSPHO1 block: 71*; HSF1 inhib: 1; HSF1 activator: 3; CHT block: inactive; Hep lipid drop: -6

What do the screens show for `CN1CCN(C(=S)c2ccc(-c3cccc([N+](=O)[O-])c3)o2)CC1`?
CHT PAM: inactive; PHOSPHO1 block: 12; HSF1 inhib: 29; HSF1 activator: 49; CHT block: inactive; Hep lipid drop: -19

What do the screens show for `COC(=O)Nc1c(-c2ccccc2)nc2ccc(Cl)cn12`?
CHT PAM: inactive; PHOSPHO1 block: 4; HSF1 inhib: -6; HSF1 activator: -5; CHT block: inactive; Hep lipid drop: -1

What do the screens show for `O=C(NC1CCCc2c1cnn2-c1ccccc1F)c1ccccn1` (configuration not stated)?
CHT PAM: inactive; PHOSPHO1 block: 29; HSF1 inhib: -3; HSF1 activator: -28; CHT block: inactive; Hep lipid drop: 71*; Hep lipid conf: 88*; AML12 cytotox: 1.5; AML12 tox conf: 7

Results for O=c1c(C/C=C/c2ccccc2)c(O)ccn1CCc1c[nH]c2ccccc12 ?
CHT PAM: inactive; PHOSPHO1 block: 27; HSF1 inhib: 4; HSF1 activator: 3; CHT block: inactive; Hep lipid drop: 60*; Hep lipid conf: 105*; AML12 cytotox: -0.19; AML12 tox conf: 13
